Source: ChEMBL document CHEMBL1275449, “Potent in vitro antifungal activities of naturally occurring acetylenic acids” (Antimicrob Agents Chemother, 2008)
Active and inactive are the calls of the source. The calls are words filed in the database; no cut-off is given here.

How the values were obtained:
Pichia kudriavzevii = experiment: Antifungal activity against Candida krusei ATCC 6258 at 169.8 uM after 48 hrs by CLSI method; type: functional, organism-based
Summary of the method: (§1)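 Candida inocula came from 24–72-h SD agar colonies suspended in saline. They were diluted by OD630 standard curve into RPMI 1640 (0.2% dextrose, 0.03% glutamine, 0.165 M MOPS, pH 7.0) to 1.5 × 10³ CFU/ml. Compounds were run as 11 twofold dilutions in 20% DMSO-saline, in duplicate, at 35°C for 48 h, with OD530 read before and after. Percent growth at the top concentration, IC50, MIC, and MFC (SD agar plating) were derived.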

Candida albicans [1] = experiment: Antifungal activity against Candida albicans ATCC 60193 at 169.8 uM after 48 hrs by CLSI method; type: functional, organism-based; summary of the method: as §1
Trichophyton rubrum [2] = experiment: Antifungal activity against Trichophyton rubrum ATCC MYA-4438 at 169.8 uM after 5 days by CLSI method; type: functional, organism-based
Candida albicans [3] = experiment: Antifungal activity against Candida albicans ATCC 90028 at 169.8 uM after 48 hrs by CLSI method; type: functional, organism-based; summary of the method: as §1
Candida albicans [4] = experiment: Antifungal activity against Fluconazole resistant Candida albicans isolate 17 at 169.8 uM after 48 hrs by CLSI method; type: functional, organism-based
Summary of the method: (§2)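 Candida in CLSI broth microdilution. Saline colony suspension set to 1.5 × 10³ CFU/ml (final) in MOPS-buffered RPMI 1640, pH 7.0. Test agent given as twofold serial dilutions in 20% DMSO-saline, duplicate wells. 35°C for 48 h. Growth read as OD530 before and after incubation. Percent inhibition scored at the highest test concentration.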

Cryptococcus neoformans [5] = experiment: Antifungal activity against Cryptococcus neoformans ATCC 66031 at 169.8 uM after 72 hrs by CLSI method; type: functional, organism-based
Summary of the method: (§3)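 SD broth replaced RPMI because growth in RPMI was poor; other CLSI conditions were kept. Inoculum was 1.5 × 10³ CFU/ml from colonies on SD agar, checked by plating. Twofold serial dilutions (11 concentrations) in 20% DMSO-saline were tested in duplicate. OD530 was read before and after incubation at 35°C for 72 h. Percent growth gave IC50; the MIC is the lowest concentration with no detectable growth.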

Mus musculus = experiment: Toxicity in mouse up to 34 umol/kg/day, ip for 3 days; type: organism-based; settings: in vivo, 72 h
Candida albicans [6] = experiment: Antifungal activity against Candida albicans ATCC 200955 at 169.8 uM after 48 hrs by CLSI method; type: functional, organism-based; summary of the method: as §1
Candida albicans [7] = experiment: Antifungal activity against Candida albicans ATCC 200955 at 187.7 uM after 48 hrs by CLSI method; type: functional, organism-based; summary of the method: as §1
Aspergillus niger [8] = experiment: Antifungal activity against Aspergillus niger ATCC 16404 at 187.7 uM after 48 hrs by CLSI method; type: functional, organism-based
Cryptococcus neoformans [9] = experiment: Antifungal activity against Cryptococcus neoformans ATCC 90113 at 187.7 uM after 72 hrs by CLSI method; type: functional, organism-based; summary of the method: as §3
Candida albicans [10] = experiment: Antifungal activity against Fluconazole resistant Candida albicans isolate 1 at 187.7 uM after 48 hrs by CLSI method; type: functional, organism-based; summary of the method: as §2
Candida tropicalis [11] = experiment: Antifungal activity against Candida tropicalis ATCC 750 at 187.7 uM after 48 hrs by CLSI method; type: functional, organism-based
Summary of the method: (§4)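 Yeast suspensions made from 3-5 colonies off 24-72 h SD agar plates in saline. They were diluted by OD630 standard curve in RPMI 1640 (0.2% dextrose, 0.03% glutamine, 0.165 M MOPS, pH 7.0) to 1.5 × 10³ CFU/ml. Twofold dilutions (11 concentrations, 20% DMSO-saline) run in duplicate. OD530 read before and after 35°C, 48 h. Line values are top test concentrations; no-growth endpoints give MIC/MFC.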

Aspergillus flavus [12] = experiment: Antifungal activity against Aspergillus flavus ATCC 204304 at 187.7 uM after 48 hrs by CLSI method; type: functional, organism-based
Nakaseomyces glabratus [13] = experiment: Antifungal activity against Candida glabrata ATCC 90030 at 198.1 uM after 48 hrs by CLSI method; type: functional, organism-based; summary of the method: as §1
Cryptococcus neoformans [14] = experiment: Antifungal activity against Cryptococcus neoformans ATCC 90113 at 198.1 uM after 72 hrs by CLSI method; type: functional, organism-based
Candida albicans [15] = experiment: Antifungal activity against Fluconazole resistant Candida albicans isolate 1 at 198.1 uM after 48 hrs by CLSI method; type: functional, organism-based; summary of the method: as §2
Candida albicans [16] = experiment: Antifungal activity against Candida albicans ATCC 200955 at 198.1 uM after 48 hrs by CLSI method; type: functional, organism-based; summary of the method: as §1
Candida albicans [17] = experiment: Antifungal activity against Candida albicans ATCC 60193 at 198.1 uM after 48 hrs by CLSI method; type: functional, organism-based; summary of the method: as §1
Aspergillus fumigatus [18] = experiment: Antifungal activity against Aspergillus fumigatus ATCC 204305 at 168.9 uM after 48 hrs by CLSI method; type: functional, organism-based
Trichophyton rubrum [19] = experiment: Antifungal activity against Trichophyton rubrum ATCC 10218 at 168.9 uM after 5 days by CLSI method; type: functional, organism-based
Cryptococcus neoformans [20] = experiment: Antifungal activity against Cryptococcus neoformans ATCC 90113 at 168.9 uM after 72 hrs by CLSI method; type: functional, organism-based; summary of the method: as §3
Candida albicans [21] = experiment: Antifungal activity against Candida albicans ATCC 90028 at 168.9 uM after 48 hrs by CLSI method; type: functional, organism-based; summary of the method: as §1
Candida albicans [22] = experiment: Antifungal activity against Candida albicans ATCC 32354 at 168.9 uM after 48 hrs by CLSI method; type: functional, organism-based; summary of the method: as §1
Nakaseomyces glabratus [23] = experiment: Antifungal activity against Candida glabrata ATCC 90030 at 168.9 uM after 48 hrs by CLSI method; type: functional, organism-based; summary of the method: as §1
Candida albicans [24] = experiment: Antifungal activity against Candida albicans ATCC 60193 at 168.9 uM after 48 hrs by CLSI method; type: functional, organism-based; summary of the method: as §1
Candida tropicalis [25] = experiment: Antifungal activity against Candida tropicalis ATCC 750 at 168.9 uM after 48 hrs by CLSI method; type: functional, organism-based; summary of the method: as §4
Candida albicans [26] = experiment: Antifungal activity against Fluconazole resistant Candida albicans isolate 17 at 168.9 uM after 48 hrs by CLSI method; type: functional, organism-based; summary of the method: as §2
[27] = system: Trichophyton mentagrophytes; experiment: Antifungal activity against Trichophyton mentagrophytes ATCC 9533 at 168.9 uM after 5 days by CLSI method; type: functional, organism-based
Aspergillus fumigatus [28] = experiment: Antifungal activity against Aspergillus fumigatus ATCC 90906 at 168.9 uM after 48 hrs by CLSI method; type: functional, organism-based
Aspergillus flavus [29] = experiment: Antifungal activity against Aspergillus flavus ATCC 204304 at 9.4 uM after 48 hrs by CLSI method; type: functional, organism-based
Summary of the method: (§5)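 Aspergillus growth on 1–6-week potato dextrose slants scraped and Miracloth-filtered. Inoculum sized by OD630 curve to 2.7 × 10⁴ CFU/ml (final) in 5% Alamar blue-RPMI 1640 (MOPS, pH 7.0). Duplicate twofold dilutions from 20% DMSO-saline. 35°C for 48 h. Fluorescence 544/590 nm read before and after. Percent inhibition taken at the highest test concentration.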

Candida albicans [30] = experiment: Antifungal activity against Candida albicans ATCC 200955 at 9.4 uM after 48 hrs by CLSI method; type: functional, organism-based; summary of the method: as §2
Aspergillus niger [31] = experiment: Antifungal activity against Aspergillus niger ATCC 16404 at 9.4 uM after 48 hrs by CLSI method; type: functional, organism-based; summary of the method: as §5

CCCCCCCCCCCCC#CCCCCC(=O)O [6-NONADECYNOIC ACID]
Activity (Pichia kudriavzevii): inactive
Activity (Candida albicans [1]): inactive
Activity (Trichophyton rubrum [2]): inactive
Activity (Candida albicans [3]): inactive
Activity (Candida albicans [4]): inactive
Activity (Cryptococcus neoformans [5]): inactive
Activity (Mus musculus): Non-toxic
Activity (Candida albicans [6]): inactive

CCCCCCCCCCC#CCCCCC(=O)O
Activity (Candida albicans [7]): inactive
Activity (Aspergillus niger [8]): inactive
Activity (Cryptococcus neoformans [9]): inactive
Activity (Candida albicans [10]): inactive
Activity (Candida tropicalis [11]): inactive
Activity (Aspergillus flavus [12]): inactive

CCCCCCCCCC#CCCCCC(=O)O
Activity (Nakaseomyces glabratus [13]): inactive
Activity (Cryptococcus neoformans [14]): inactive
Activity (Candida albicans [15]): inactive
Activity (Candida albicans [16]): inactive
Activity (Candida albicans [17]): inactive

CCCCCC#CCC#CCC#CCC#CCCCC(=O)O
Activity (Aspergillus fumigatus [18]): inactive
Activity (Trichophyton rubrum [19]): inactive
Activity (Cryptococcus neoformans [20]): inactive
Activity (Candida albicans [21]): inactive
Activity (Candida albicans [22]): inactive
Activity (Nakaseomyces glabratus [23]): inactive
Activity (Candida albicans [24]): inactive
Activity (Candida tropicalis [25]): inactive
Activity (Candida albicans [26]): inactive
Activity [27]: inactive
Activity (Aspergillus fumigatus [28]): inactive

CC(=O)N1CCN(c2ccc(OCC3COC(Cn4ccnc4)(c4ccc(Cl)cc4Cl)O3)cc2)CC1 (stereo not drawn) [KETOCONAZOLE]
Activity (Aspergillus flavus [29]): inactive
Activity (Candida albicans [30]): inactive
Activity (Aspergillus niger [31]): inactive
